The target of assay [1] is T1, D(4) dopamine receptor (Homo sapiens, UniProt P21917).
T1 sequence (P21917 whole entry): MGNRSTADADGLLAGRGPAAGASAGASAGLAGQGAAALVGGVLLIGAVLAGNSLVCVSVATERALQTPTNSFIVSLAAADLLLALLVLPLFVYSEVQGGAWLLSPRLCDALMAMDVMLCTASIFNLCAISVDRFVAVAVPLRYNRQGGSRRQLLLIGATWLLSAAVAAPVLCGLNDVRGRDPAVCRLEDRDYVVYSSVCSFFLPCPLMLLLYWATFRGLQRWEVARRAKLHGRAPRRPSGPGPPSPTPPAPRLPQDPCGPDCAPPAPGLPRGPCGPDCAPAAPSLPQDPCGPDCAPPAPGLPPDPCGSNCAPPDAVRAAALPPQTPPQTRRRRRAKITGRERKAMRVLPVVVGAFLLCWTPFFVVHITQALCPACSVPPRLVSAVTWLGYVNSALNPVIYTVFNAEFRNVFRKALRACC
In words: In vitro ability of compound to inhibit binding of [3H]spiperone to human Dopamine receptor D4.

The target of assay [2] is D(2) dopamine receptor (Homo sapiens) (UniProt P14416). In words: Compound was tested for its affinity towards human Dopamine receptor D2 at 10 uM; No affinity was observed.
For assay [3], the target named is T1, D(4) dopamine receptor. In words: In vitro ability to inhibit binding of [3H]spiperone to human recombinant Dopamine receptor D4.2 expressed on CHO cells. The class given is cell-based. The essentials:
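Frozen membranes from CHO cells transfected with human D4.2, stored at -80 C, were thawed and diluted in 50 mM Tris-HCl pH 7.4 with 120 mM NaCl, 5 mM KCl, 5 mM MgCl2 and 1 mM EDTA. They were incubated with [3H]spiperone (0.5 nM final) for 60 min at 25 C, with haloperidol defining nonspecific binding. Samples were filtered on PEI-presoaked GF/C filters, washed with cold Tris/NaCl, and counted by scintillation.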

Each structure is given as a SMILES string. The source made the active and inactive calls. The rule behind the calls is not given here.

As a reminder, the Ki is the equilibrium dissociation constant of an inhibitor or competing ligand from its target.

D(2) dopamine receptor (Homo sapiens), sequence (P14416 whole entry): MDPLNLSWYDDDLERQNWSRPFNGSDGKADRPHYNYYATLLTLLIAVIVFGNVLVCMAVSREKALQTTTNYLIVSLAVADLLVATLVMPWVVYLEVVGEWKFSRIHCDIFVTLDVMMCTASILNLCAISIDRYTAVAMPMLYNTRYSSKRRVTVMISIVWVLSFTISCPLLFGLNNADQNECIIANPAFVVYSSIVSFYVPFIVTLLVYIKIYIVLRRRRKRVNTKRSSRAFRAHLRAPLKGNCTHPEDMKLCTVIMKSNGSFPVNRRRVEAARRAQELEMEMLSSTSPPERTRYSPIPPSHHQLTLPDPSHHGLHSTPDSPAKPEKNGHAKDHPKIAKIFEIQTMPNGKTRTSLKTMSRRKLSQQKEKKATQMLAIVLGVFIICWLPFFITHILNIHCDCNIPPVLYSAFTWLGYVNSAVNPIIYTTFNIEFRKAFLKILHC

Consider `COc1cccc(OCC2CN(Cc3ccc(Cl)cc3)CCO2)c1OC` (stereo unspecified), for which the affinity at D(4) dopamine receptor [1], expressed as Ki, was 1000 nM. Besides, the outcome in assay [2] was inactive. The like results for `COc1cc(Cl)ccc1OC[C@@H]1CN(Cc2ccc(Cl)cc2)CCO1` were, in that order, 2.8 nM and “inactive”. Consider `COc1ccc(F)cc1OCC1CN(Cc2ccc(Cl)cc2)CCO1` (stereo unspecified), for which, on D(4) dopamine receptor [1], the Ki is 30 nM. Also, in assay [2], the outcome was inactive. Regarding `COCCOc1ccccc1OCC1CN(Cc2ccc(Cl)cc2)CCO1` (stereo unspecified), the affinity at D(4) dopamine receptor [1], expressed as Ki, was 52 nM. In assay [2], the result was inactive. In the case of `CCOc1ccccc1OCC1CN(Cc2ccc(Cl)cc2)CCO1` (stereo unspecified), the affinity at D(4) dopamine receptor [1], expressed as Ki, was 13 nM. Also, in assay [2], the outcome was inactive. Taken in the same sequence, the figures for `CCOc1cc(Cl)ccc1OCC1CN(Cc2ccc(Cl)cc2)CCO1` (stereo unspecified) were 13 nM and “inactive”.

Molecule `CCOc1ccc(Cl)cc1OCC1CN(Cc2ccc(Cl)cc2)CCCO1` (stereo unspecified) had an inhibition constant Ki at D(4) dopamine receptor [1] of 9.3 nM. In addition, the result in assay [2] was inactive.

Molecule `COc1ccccc1OCC1CN(Cc2cccc(Cl)c2)CCO1` (stereo unspecified) came in with a Ki on D(4) dopamine receptor [1] of 650 nM. Besides, the result in assay [2] was inactive.

For the molecule `COc1ccc(N)cc1OCC1CN(Cc2ccc(Cl)cc2)CCO1` (stereo unspecified), the Ki on D(4) dopamine receptor [1] is 100 nM. For the same molecule, the outcome in assay [2] was inactive.

Turning to `COc1cc(C(=O)NC2CC2)c(Cl)cc1OCC1CN(Cc2ccc(Cl)cc2)CCO1` (stereo unspecified), the Ki on D(4) dopamine receptor [1] is 150 nM. The outcome in assay [2] was inactive. Consider `CCOc1cc(C#N)ccc1OCC1CN(Cc2ccc(Cl)cc2)CCO1` (stereo unspecified), for which, on D(4) dopamine receptor [1], the Ki is 40 nM. The outcome in assay [2] was inactive. On to `CCOc1ccccc1OCC1CN(Cc2ccc([N+](=O)[O-])cc2)CCO1` (stereo unspecified), for which the Ki on D(4) dopamine receptor [1] worked out at 35 nM. For the same molecule, the outcome in assay [2] was inactive. On to `Clc1ccc(CN2CCOC(COc3ccc(Cl)c4cccnc34)C2)cc1` (stereo unspecified), for which the affinity on D(4) dopamine receptor [1] corresponds to a Ki of 40 nM. For the same molecule, the result in assay [2] was inactive. `COc1ccccc1CCC1CN(Cc2ccc(Cl)cc2)CCO1` (stereo unspecified): the inhibition constant Ki on D(4) dopamine receptor [1] was 29 nM. Moreover, the outcome in assay [2] was inactive. Taken in the same sequence, the figures for `CCOc1ccccc1OCC1CN(Cc2ccc(F)cc2)CCO1` (stereo unspecified) were 180 nM and “inactive”. In the case of `COc1ccc([N+](=O)[O-])cc1OCC1CN(Cc2ccc(Cl)cc2)CCCO1` (stereo unspecified), the Ki on D(4) dopamine receptor [1] stood at 400 nM. Further, the outcome in assay [2] was inactive.

For `COc1ccccc1OCC1CN(Cc2ccc(C(F)(F)F)cc2)CCO1` (stereo unspecified), at D(4) dopamine receptor [1], affinity was put at a Ki of 61 nM. The result in assay [2] was inactive. On to `COc1ccc([N+](=O)[O-])cc1OCC1CN(Cc2ccc(Cl)cc2)CCO1` (stereo unspecified), for which the Ki at D(4) dopamine receptor [1] was determined as 23 nM. Besides, the result in assay [2] was inactive. Molecule `COc1ccccc1OCC1CN(Cc2ccc(Cl)c(Cl)c2)CCO1` (stereo unspecified) yielded a Ki on D(4) dopamine receptor [1] of 32 nM. Moreover, in assay [2], the outcome was inactive.

Regarding `CC(C)Oc1ccccc1OCC1CN(Cc2ccc(Cl)cc2)CCO1` (stereo unspecified), at D(4) dopamine receptor [1], the affinity corresponds to a Ki of 46 nM. Moreover, the result in assay [2] was inactive. The like results for `CCOc1ccccc1OCC1CN(Cc2ccc(Cl)cc2)CCCO1` (stereo unspecified) were, in that order, 4.9 nM and “inactive”. As for `CCOc1ccccc1OCC1CN(Cc2ccc(Cl)cc2Cl)CCO1` (stereo unspecified), the Ki on D(4) dopamine receptor [1] turned out to be 290 nM. Further, in assay [2], the result was inactive. Take `COc1cc(Cl)ccc1OC[C@H]1CN(Cc2ccc(Cl)cc2)CCO1`: the Ki on D(4) dopamine receptor [1] is 1600 nM. In addition, the result in assay [2] was inactive. The like results for `COc1ccccc1OCC1CN(Cc2ccc(Cl)cc2)CCO1` (stereo unspecified) were, in that order, 32 nM and “inactive”. Taken in the same sequence, the figures for `Oc1cc(Cl)ccc1NCC1CN(Cc2ccc(Cl)cc2)CCO1` (stereo unspecified) were 5.4 nM and “inactive”. On D(4) dopamine receptor [1], `COc1ccc(Cl)cc1NCC1CN(Cc2ccc(Cl)cc2)CCO1` (stereo unspecified) came in with a Ki of 4.5 nM. Besides, the outcome in assay [2] was inactive. `COc1cc(I)ccc1OCC1CN(Cc2ccccc2)CCO1` (stereo unspecified) returned a Ki at D(4) dopamine receptor [1] of 430 nM. Also, the result in assay [2] was inactive. `CCOc1cc(Cl)ccc1OCC1CN(Cc2ccc(Cl)cc2)CCCO1` (stereo unspecified): affinity at D(4) dopamine receptor [1] was put at a Ki of 7 nM. In addition, the result in assay [2] was inactive. As for `COc1cc(Cl)cc(OCC2CN(Cc3ccccc3)CCO2)c1` (stereo unspecified), the outcome in assay [2] was inactive. `COc1cc(Cl)ccc1OCC1CN(Cc2ccc(Cl)cc2)CCO1` (racemic) returned an inhibition constant Ki on D(4) dopamine receptor [1] of 4.4 nM. Besides, the result in assay [2] was inactive.

The molecule `CCCc1ccccc1OCC1CN(Cc2ccc(Cl)cc2)CCO1` (stereo unspecified) yielded a Ki on D(4) dopamine receptor [1] of 32 nM. Besides, the result in assay [2] was inactive. As for `COc1cc(Cl)ccc1OCC1CN(Cc2ccc(Br)cc2)CCCO1` (stereo unspecified), the affinity on D(4) dopamine receptor [1] corresponds to a Ki of 2 nM. Besides, the outcome in assay [2] was inactive. With `COc1ccccc1OCC1CN(Cc2ccccc2)CCO1` (stereo unspecified), in assay [2], the outcome was inactive. Further, the Ki on D(4) dopamine receptor [3] amounted to 850 nM. On D(4) dopamine receptor [1], `CCOc1ccc(Cl)cc1OCC1CN(Cc2ccc(Cl)cc2)CCO1` (stereo unspecified) yielded a Ki of 2.9 nM. In assay [2], the result was inactive. The molecule `COc1ccc(Cl)cc1OCC1CN(Cc2ccccc2)CCO1` (stereo unspecified) had a Ki at D(4) dopamine receptor [1] of 70 nM. For the same molecule, the result in assay [2] was inactive.

Molecule `COc1ccccc1SCC1CN(Cc2ccc(Cl)cc2)CCO1` (stereo unspecified) registered a Ki on D(4) dopamine receptor [1] of 61 nM. Besides, the result in assay [2] was inactive.

In turn, `CC(=O)c1ccc(Cl)cc1OCC1CN(Cc2ccc(Cl)cc2)CCCO1` (stereo unspecified) gave an inhibitory constant (Ki) at D(4) dopamine receptor [1] of 5.5 nM. Besides, the result in assay [2] was inactive. At D(4) dopamine receptor [1], `CCOc1cc(I)ccc1OCC1CN(Cc2ccc(Cl)cc2)CCO1` (stereo unspecified) displayed a Ki of 24 nM. For the same molecule, in assay [2], the outcome was inactive. At D(4) dopamine receptor [1], `COc1ccc(C(F)(F)F)cc1OCC1CN(Cc2ccc(Cl)cc2)CCO1` (stereo unspecified) yielded a Ki of 250 nM. Moreover, in assay [2], the outcome was inactive. Regarding `Cc1ncccc1OCC1CN(Cc2ccc(Cl)cc2)CCCO1` (stereo unspecified), the Ki at D(4) dopamine receptor [1] was 83 nM. For the same molecule, in assay [2], the result was inactive.

Turning to `COc1ccccc1/C=C/C1CN(Cc2ccc(Cl)cc2)CCO1` (stereo unspecified), the Ki on D(4) dopamine receptor [1] was found to be 200 nM. Besides, the outcome in assay [2] was inactive.
